The source of these data is ChEMBL document CHEMBL3797175, “Discovery of 6-(difluoro(6-(4-fluorophenyl)-[1,2,4]triazolo[4,3-b][1,2,4]triazin-3-yl)methyl)quinoline as a highly potent and selective c-Met inhibitor” (Eur J Med Chem, 2016).

The source made the active and inactive calls. No cut-off for these calls is given here.

A short description of data set [1]: Oral bioavailability in Sprague-Dawley rat at 10 mg/kg administered as single dose. Conditions: in vivo. The class given is ADME, organism-based. The essentials:
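Male Sprague-Dawley rats (n=3), single dose. IV 2 mg/kg in 1% DMA/9% Cremophor/90% saline; PO 10 mg/kg in 0.5% CMC-Na. For one compound, IV 10 mg/kg in DMSO/Tween 80/PEG40 and PO 10 mg/kg in 10% DMSO/5% Tween 80/85% saline.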

Data set [2] in a line: Selectivity ratio of IC50 for human 786-0 cells to IC50 for human MKN45 cells. In kind it is ADME, cell-based. Conditions: mkn-45. The essentials: (§1)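 Both IC50s in each ratio come from one proliferation assay. Cells were seeded and exposed the next day to a range of concentrations for 72 h, then read by SRB or MTT. IC50s were fitted by four-parameter concentration–response, with each concentration at least in triplicate and at least 2 experiments. BaF3/TPR-Met is murine pre-B BaF3 transfected with TPR-MET and puromycin-selected.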

Data set [3] concerns the target Tyrosine-protein kinase ABL1 (Homo sapiens) (UniProt P00519). The data set is described as follows: Inhibition of recombinant ABL (unknown origin) using poly (Glu, Tyr) 4:1 as substrate at 1000 nM incubated for 60 mins by ELISA relative to control. Summed up: (§2)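 Recombinant tyrosine kinases assayed on wells precoated with poly(Glu,Tyr)4:1 (20 µg/mL). ATP 10 µmol/L in HEPES pH 7.4 buffer with MgCl2, MnCl2, Na3VO4 and DTT; compound in 1% DMSO, 1% DMSO as control. Reaction 60 min at 37 °C. Phosphotyrosine detected with PY99 and HRP anti-mouse, o-phenylenediamine, A490. Inhibition % relative to control; two experiments.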
(In an ELISA, binding on a coated surface is turned into a signal by an enzyme label.)

Data set [4] is described as follows: Selectivity ratio of IC50 for human MDA-MB-231 cells to IC50 for human MKN45 cells. In kind it is ADME, cell-based. The conditions noted are these: mkn-45. Summed up: as §1
Data set [5] can be described thus: Selectivity ratio of IC50 for human NCI-H1299 cells to IC50 for human EBC1 cells. The class given is ADME, cell-based. The essentials:
as §1

Data set [6] addresses T1, Hepatocyte growth factor receptor (Homo sapiens, UniProt P08581). As to the kind of experiment: Inhibition of recombinant c-Met (unknown origin) using poly (Glu, Tyr) 4:1 as substrate incubated for 60 mins by ELISA.
Data set [7] has as its target Hepatocyte growth factor receptor (Canis lupus familiaris) (UniProt Q75ZY9). The data set is described as follows: Inhibition of c-Met in MDCK cells assessed as inhibition of HGF-induced branching morphogenesis at 0.4 to 10 nM after 5 days by microscopic analysis. The class given is cell-based. The essentials:
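MDCK cells (2×10^4/mL) mixed 1:1 with collagen I and gelled 60 min at 37 °C. HGF (100 ng/mL) added with or without compound at various concentrations in growth medium. Medium renewed every 2 d; branching imaged by microscopy after 5 d. Three independent experiments.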

Data set [8] can be described thus: Antitumor activity against human EBC1 cells xenografted in athymic nude mouse assessed as tumor growth inhibition at 25 mg/kg, po bid for 21 days measured twice a week during compound dosing relative to control. Conditions: EBC-1, po, 504 h, read-out: TGI. In kind it is functional. Summed up: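 Nude mice bearing s.c. tumours. Cells were first grown s.c. to 700–800 mm³, then 1.5 mm³ fragments were transplanted s.c. into the right flank. Mice were randomised at 100–200 mm³ (n=6 treated, n=12 vehicle) and dosed orally twice daily for 21 days. Caliper measurement twice weekly; TV = length×width²/2. TGI taken on the final day versus vehicle; Student's t test.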
For orientation: In xenograft studies the graft and the host belong to different species.

A short description of data set [9]: Selectivity ratio of IC50 for human NCI-H3122 cells to IC50 for human EBC1 cells. The class given is ADME, cell-based. The essentials:
as §1

A short description of data set [10]: Selectivity ratio of IC50 for human SGC7901 cells to IC50 for human EBC1 cells. Conditions: sgc-7901. The class given is ADME, cell-based. The essentials:
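Each cell line was seeded in 96-well plates, then exposed the next day to a range of compound concentrations for 72 h. Growth was read by SRB or MTT assay, and IC50 was fitted by a four-parameter concentration-response curve. Each concentration was run at least in triplicate, in at least 2 experiments. BaF3/TPR-Met are murine pre-B BaF3 cells transfected with TPR-MET cDNA and selected in puromycin.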

The target of data set [11] is T1, Hepatocyte growth factor receptor. As to the kind of experiment: Inhibition of c-Met in HGF stimulated human U87MG cells assessed as reduction in ERK phosphorylation at Threonine 202 at 10 nM after 1 hr by Western blot analysis. The conditions noted are these: U-87MG ATCC. The class given is cell-based. The essentials:
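U87MG cells serum-starved 24 h, treated 1 h at 37 °C, then stimulated with HGF 100 ng/mL for 15 min. Lysed in SDS buffer, run on 10% SDS-PAGE and immunoblotted for phospho-ERK1/2 and phospho-AKT; ECL detection.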
For orientation: Immunoblotting shows a protein as a band on a membrane.

A short description of data set [12]: Selectivity ratio of IC50 for human NCI-H460 cells to IC50 for human EBC1 cells. The class given is ADME, cell-based. The essentials: as §1
Data set [13] can be described thus: Selectivity ratio of IC50 for human SPCA1 cells to IC50 for human EBC1 cells. The conditions noted are these: SPCA1 cells versus EBC1 cells. In kind it is ADME, cell-based.
Data set [14] deals with Insulin-like growth factor 1 receptor (Homo sapiens) (UniProt P08069). The data set is described as follows: Inhibition of recombinant IGF1R (unknown origin) using poly (Glu, Tyr) 4:1 as substrate at 1000 nM incubated for 60 mins by ELISA relative to control. The essentials:
as §2

Data set [15] concerns the target ALK tyrosine kinase receptor (Homo sapiens) (UniProt Q9UM73). As to the kind of experiment: Inhibition of recombinant ALK (unknown origin) using poly (Glu, Tyr) 4:1 as substrate at 1000 nM incubated for 60 mins by ELISA relative to control. Summed up:
as §2

Data set [16] can be described thus: Selectivity ratio of IC50 for human NCI-H460 cells to IC50 for mouse BAF3 cells expressing TPR-MET. The class given is ADME, cell-based. Summed up: as §1
Data set [17] can be described thus: Selectivity ratio of IC50 for human SMMC7721 cells to IC50 for mouse BAF3 cells expressing TPR-MET. The class given is ADME, cell-based.
Data set [18] is described as follows: Cmax in Sprague-Dawley rat at 10 mg/kg, po administered as single dose. Conditions: in vivo. In kind it is ADME, organism-based. The arrangement: dose 10 mg/kg, route oral. The essentials: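 Male Sprague Dawley rats (n=3), single dose. iv 2 mg/kg in 1% DMA/9% Cremophor/90% saline. po 10 mg/kg in 0.5% CMC-Na. Where iv was 10 mg/kg: 10% DMSO/10% Tween 80/80% (40% PEG40); po in that case in 10% DMSO/5% Tween 80/85% saline.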

Data set [19] deals with T1, Hepatocyte growth factor receptor. The data set is described as follows: Inhibition of c-Met in human NCI-H441 cells assessed as inhibition of HGF-induced cell invasion after 24 hrs by crystal violet staining based microscopic analysis. Summed up: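 NCI-H441 cells, 1.5×10^5 in serum-free medium, placed in upper Transwell chamber (8 µm pores; Matrigel-coated for invasion). Lower chamber serum-free medium ± HGF 100 ng/mL, with compound. After 24 h at 37 °C, non-migrated cells removed. Traversed cells stained with 0.1% crystal violet 15 min and imaged in 5 fields per filter. Three independent experiments.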

Data set [20] can be described thus: Selectivity ratio of IC50 for human MGC803 cells to IC50 for human EBC1 cells. The class given is ADME, cell-based. Conditions: mgc-803. The essentials:
as §1

For data set [21], the target named is Tyrosine-protein kinase receptor TYRO3 (Homo sapiens) (UniProt Q06418). As to the kind of experiment: Inhibition of recombinant TYRO3 (unknown origin) using poly (Glu, Tyr) 4:1 as substrate at 1000 nM incubated for 60 mins by ELISA relative to control. Summed up: as §2
Data set [22] can be described thus: Selectivity ratio of IC50 for human MGC803 cells to IC50 for human MKN45 cells. In kind it is ADME, cell-based. Conditions: mgc-803. Summed up:
as §1

T1 sequence (P08581 whole entry): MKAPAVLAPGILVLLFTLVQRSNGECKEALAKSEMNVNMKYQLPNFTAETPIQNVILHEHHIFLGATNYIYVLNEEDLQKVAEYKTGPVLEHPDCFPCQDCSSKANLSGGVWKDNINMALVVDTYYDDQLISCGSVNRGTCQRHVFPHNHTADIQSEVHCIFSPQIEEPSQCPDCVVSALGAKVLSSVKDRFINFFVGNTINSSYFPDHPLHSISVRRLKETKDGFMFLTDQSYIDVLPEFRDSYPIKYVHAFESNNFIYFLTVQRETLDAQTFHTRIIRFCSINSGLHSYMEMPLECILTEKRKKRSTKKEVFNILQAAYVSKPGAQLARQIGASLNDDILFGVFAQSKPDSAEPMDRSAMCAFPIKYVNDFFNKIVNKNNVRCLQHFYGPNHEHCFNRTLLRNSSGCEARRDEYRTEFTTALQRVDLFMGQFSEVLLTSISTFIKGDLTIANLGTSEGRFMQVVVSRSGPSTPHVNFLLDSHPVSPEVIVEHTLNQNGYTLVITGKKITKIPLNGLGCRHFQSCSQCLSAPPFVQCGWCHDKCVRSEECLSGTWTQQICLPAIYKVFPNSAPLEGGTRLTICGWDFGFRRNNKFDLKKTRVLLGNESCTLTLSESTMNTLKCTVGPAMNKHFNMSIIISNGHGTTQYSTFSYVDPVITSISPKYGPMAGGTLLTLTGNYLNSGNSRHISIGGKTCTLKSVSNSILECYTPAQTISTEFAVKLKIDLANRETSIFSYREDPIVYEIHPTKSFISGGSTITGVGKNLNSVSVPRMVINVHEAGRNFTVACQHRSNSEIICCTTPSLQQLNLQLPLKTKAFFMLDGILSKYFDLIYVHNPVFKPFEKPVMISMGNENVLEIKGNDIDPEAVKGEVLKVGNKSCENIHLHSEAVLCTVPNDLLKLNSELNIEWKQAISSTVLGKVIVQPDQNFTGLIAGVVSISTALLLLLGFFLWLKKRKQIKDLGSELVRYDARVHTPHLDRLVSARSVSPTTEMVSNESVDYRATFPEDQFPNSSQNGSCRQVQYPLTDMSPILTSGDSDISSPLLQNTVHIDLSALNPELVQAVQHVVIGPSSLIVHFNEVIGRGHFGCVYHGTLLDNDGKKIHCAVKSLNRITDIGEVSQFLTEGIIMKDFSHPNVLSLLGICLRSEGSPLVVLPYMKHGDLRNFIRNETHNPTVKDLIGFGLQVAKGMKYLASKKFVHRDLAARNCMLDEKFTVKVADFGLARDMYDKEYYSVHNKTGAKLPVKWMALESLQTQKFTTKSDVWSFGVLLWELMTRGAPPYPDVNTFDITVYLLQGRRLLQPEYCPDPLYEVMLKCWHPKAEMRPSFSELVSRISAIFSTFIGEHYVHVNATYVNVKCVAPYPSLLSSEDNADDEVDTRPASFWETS
Hepatocyte growth factor receptor (Canis lupus familiaris), sequence (Q75ZY9 whole entry): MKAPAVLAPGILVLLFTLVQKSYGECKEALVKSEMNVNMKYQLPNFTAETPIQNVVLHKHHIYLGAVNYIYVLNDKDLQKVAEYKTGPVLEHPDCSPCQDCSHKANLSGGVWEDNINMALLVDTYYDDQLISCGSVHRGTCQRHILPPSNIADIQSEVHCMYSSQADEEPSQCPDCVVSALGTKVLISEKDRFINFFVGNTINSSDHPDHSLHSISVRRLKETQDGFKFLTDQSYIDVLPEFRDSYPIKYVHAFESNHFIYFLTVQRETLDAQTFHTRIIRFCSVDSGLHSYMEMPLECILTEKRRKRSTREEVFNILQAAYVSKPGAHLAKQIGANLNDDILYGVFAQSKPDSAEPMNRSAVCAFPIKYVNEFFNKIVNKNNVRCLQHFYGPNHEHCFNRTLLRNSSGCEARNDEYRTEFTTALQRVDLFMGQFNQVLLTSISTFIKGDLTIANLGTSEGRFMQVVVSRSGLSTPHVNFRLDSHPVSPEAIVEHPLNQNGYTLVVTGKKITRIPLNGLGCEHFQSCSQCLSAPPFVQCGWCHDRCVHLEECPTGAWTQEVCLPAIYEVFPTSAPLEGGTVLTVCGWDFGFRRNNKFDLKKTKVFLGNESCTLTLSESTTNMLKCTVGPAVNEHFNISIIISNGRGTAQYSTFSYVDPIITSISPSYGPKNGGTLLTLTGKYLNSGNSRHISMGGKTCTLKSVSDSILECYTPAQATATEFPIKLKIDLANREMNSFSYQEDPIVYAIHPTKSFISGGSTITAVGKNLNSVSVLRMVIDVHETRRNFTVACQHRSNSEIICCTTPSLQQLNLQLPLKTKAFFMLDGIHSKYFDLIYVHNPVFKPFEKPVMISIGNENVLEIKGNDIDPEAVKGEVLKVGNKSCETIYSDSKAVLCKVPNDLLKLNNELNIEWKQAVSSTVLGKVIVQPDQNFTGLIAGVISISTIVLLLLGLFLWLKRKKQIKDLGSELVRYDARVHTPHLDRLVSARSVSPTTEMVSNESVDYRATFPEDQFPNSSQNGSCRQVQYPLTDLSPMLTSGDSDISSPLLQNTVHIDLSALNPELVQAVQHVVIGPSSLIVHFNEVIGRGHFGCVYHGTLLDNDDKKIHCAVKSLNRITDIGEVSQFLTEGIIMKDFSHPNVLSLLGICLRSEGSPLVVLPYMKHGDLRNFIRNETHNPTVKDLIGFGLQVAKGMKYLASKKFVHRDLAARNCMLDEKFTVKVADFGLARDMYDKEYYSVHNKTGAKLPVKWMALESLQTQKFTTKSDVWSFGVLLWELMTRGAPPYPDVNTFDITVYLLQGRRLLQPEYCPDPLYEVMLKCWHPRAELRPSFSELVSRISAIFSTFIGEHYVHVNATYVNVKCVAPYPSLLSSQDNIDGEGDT
Tyrosine-protein kinase ABL1 (Homo sapiens), sequence (P00519 whole entry): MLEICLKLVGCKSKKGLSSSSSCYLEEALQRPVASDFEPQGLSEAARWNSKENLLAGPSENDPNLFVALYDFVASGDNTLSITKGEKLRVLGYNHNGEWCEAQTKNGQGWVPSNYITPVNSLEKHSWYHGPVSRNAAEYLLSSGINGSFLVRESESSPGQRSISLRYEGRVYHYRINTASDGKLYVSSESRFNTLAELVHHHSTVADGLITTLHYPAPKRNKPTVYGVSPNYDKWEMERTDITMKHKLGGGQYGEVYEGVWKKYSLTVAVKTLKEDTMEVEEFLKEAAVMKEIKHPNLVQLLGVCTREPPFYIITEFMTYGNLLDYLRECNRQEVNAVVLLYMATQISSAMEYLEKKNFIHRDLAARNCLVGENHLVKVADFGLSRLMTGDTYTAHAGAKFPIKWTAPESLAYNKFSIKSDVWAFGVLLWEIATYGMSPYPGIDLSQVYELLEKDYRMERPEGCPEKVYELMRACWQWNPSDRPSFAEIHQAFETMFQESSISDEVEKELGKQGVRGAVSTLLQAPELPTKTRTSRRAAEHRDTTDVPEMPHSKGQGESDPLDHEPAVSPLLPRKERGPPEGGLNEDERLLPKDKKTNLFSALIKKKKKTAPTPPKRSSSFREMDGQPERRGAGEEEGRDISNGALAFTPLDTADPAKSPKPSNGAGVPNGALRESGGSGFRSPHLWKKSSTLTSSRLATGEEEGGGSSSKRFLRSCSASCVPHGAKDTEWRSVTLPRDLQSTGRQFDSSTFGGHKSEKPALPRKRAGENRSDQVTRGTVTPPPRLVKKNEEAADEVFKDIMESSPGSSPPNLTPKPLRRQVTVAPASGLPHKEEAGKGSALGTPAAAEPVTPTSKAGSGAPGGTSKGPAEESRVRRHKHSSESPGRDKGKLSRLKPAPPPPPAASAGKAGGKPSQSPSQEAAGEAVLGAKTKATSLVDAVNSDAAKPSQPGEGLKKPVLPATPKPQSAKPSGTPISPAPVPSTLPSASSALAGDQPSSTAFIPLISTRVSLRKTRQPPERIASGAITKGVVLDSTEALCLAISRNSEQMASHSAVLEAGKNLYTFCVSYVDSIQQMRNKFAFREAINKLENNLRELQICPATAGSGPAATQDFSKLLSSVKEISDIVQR
Tyrosine-protein kinase receptor TYRO3 (Homo sapiens), sequence (Q06418 whole entry): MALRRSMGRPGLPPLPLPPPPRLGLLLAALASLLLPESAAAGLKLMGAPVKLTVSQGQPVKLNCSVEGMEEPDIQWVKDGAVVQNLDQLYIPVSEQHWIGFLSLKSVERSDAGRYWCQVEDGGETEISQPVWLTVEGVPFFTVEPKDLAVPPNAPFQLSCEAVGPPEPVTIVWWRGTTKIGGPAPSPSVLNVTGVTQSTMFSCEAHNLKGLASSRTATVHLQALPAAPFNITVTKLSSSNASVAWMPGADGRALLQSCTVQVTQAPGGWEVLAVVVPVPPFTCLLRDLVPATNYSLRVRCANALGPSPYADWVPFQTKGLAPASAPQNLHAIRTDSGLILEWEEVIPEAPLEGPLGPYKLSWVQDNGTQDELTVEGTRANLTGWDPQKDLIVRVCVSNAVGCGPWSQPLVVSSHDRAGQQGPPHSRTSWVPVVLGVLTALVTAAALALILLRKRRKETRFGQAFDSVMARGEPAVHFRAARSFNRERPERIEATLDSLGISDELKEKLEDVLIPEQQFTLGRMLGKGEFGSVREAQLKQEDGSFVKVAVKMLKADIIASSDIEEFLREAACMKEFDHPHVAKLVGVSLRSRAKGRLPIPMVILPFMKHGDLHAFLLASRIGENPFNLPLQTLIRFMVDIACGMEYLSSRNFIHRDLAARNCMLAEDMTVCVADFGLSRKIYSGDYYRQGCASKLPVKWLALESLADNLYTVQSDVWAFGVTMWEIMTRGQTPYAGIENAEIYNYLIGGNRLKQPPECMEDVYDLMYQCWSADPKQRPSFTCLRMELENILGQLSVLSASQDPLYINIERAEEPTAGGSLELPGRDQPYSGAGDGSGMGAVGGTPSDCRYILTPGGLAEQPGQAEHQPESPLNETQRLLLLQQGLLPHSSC

The bioavailability is dose-corrected exposure relative to a reference, in per cent. As a reminder, the inhibition is the percentage by which the read-out fell short of the control. For orientation: IC50 means the concentration that gives 50% inhibition. In general, Cmax refers to the peak of the concentration-time curve. The molecule `Fc1ccc(-c2cnc3nnc(C(F)(F)c4ccc5ncccc5c4)n3n2)cc1` registered a bioavailability in data set [1] of 48.3%. In addition, the “Ratio IC50” value is 10000 in data set [2]; over 10000 in data set [4]; 10000 in data set [5]; 10000 in data set [9]; over 10000 in data set [10]; 10000 in data set [12]. Moreover, the “Ratio IC50” value in data set [16] was 10000; in data set [17], 10000; in data set [20], over 10000; in data set [22] it was over 10000. For the same molecule, the inhibition in data set [3] was 14.9%; in [14], 0.4%; in [15] it was 2.1%; in data set [19], “Dose-dependent effect”; in data set [21] it was 10.1%. In addition, the IC50 in data set [6] was found to be 0.24 nM. Besides, the inhibition result in [7] and in [11] was “Active” each time. Besides, the inhibition in vivo at 25 mg/kg in data set [8] worked out at 97.1%. Further, the selectivity ratio in data set [13] is over 10000. The same molecule showed a Cmax in [18] of 869 ng/mL.
